According to ChEMBL document CHEMBL1154145, “Inhibitory effect of macabarterin, a polyoxygenated ellagitannin from Macaranga barteri, on human neutrophil respiratory burst activity” (J Nat Prod, 2008):
Converted amounts (≈) assume the structure as drawn.

Columns and labels:
[1] = Antiinflammatory activity in human neutrophils assessed inhibition of superoxide anions production; type: functional, cell-based; details: Neutrophil
Procedure, shortened: (§1)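 Neutrophils came from heparinized blood of healthy volunteers, diluted with modified Hank's solution (MHS, pH 7.4), left 20 min at RT, then Ficoll-separated (>97% trypan-blue viable). 1.0 × 10^4 cells/mL in MHS with 250 µM WST-1 and compound were equilibrated at 37 °C. Opsonized zymosan A (15 mg/mL, pooled human serum) was added to start the reaction. A450 was read. Inhibition was calculated against a DMSO blank from five replicates.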

[2] = Antiinflammatory activity in human neutrophils assessed as respiratory burst inhibition at 1000 ug/ml by WST-1 assay; type: functional; details: Neutrophil; procedure, shortened: as §1

Row | IC50 [1] | Structure (SMILES) | inhibition at 1000 µg/mL [2]
1 | 279 µg/mL (≈ 1550 µM) | CC(=O)Oc1ccccc1C(=O)O [ASPIRIN] | 70.5%
2 |  | COc1c(O)cc2c(=O)oc3c(O)c(O)cc4c(=O)oc1c2c34 | 13.7%
3 | 758 µg/mL (≈ 2120 µM) | COc1ccc2c(c1)c(CC(=O)O)c(C)n2C(=O)c1ccc(Cl)cc1 [INDOMETHACIN] | 58.8%
4 |  | O=c1oc2c(O)c(O)cc3c(=O)oc4c(O)c(O)cc1c4c23 [ELLAGIC ACID] | 27.1%
5 |  | O=C(O)c1cc(O)c(O)c(O)c1 [GALLIC ACID] | 42.9%
6 |  | COc1c(O[C@@H]2OC[C@@H](O)[C@H](O)[C@H]2O)cc2c(=O)oc3c(O)c(O)cc4c(=O)oc1c2c34 | 29.1%
7 |  | COc1cc2ccc(=O)oc2cc1O [SCOPOLETIN] | 31.2%
8 | 821 µg/mL (≈ 746 µM) | O=C(O[C@@H]1O[C@@H]2COC(=O)c3cc(O)c(O)c(O)c3-c3c(cc(O)c(O)c3O)C(=O)O[C@@H]3[C@H]1OC(=O)c1cc(O)c(O)c4c1C1C5(C[C@]6(O)OC[C@@H](O)[C@@H]6C[C@@H]5C(O)(O)C(O)(O)[C@]1(O)O4)C(=O)O[C@@H]32)c1cc(O)c(O)c(O)c1 (stereo partly specified) [MACABARTERIN] | 73.2%
